According to ChEMBL document CHEMBL1128748, “Novel acridine-triazenes as prototype combilexins: synthesis, DNA binding, and biological activity” (J Med Chem, 1995):
pIC50: −log10 of the molar value.

Assays:
Nucleic Acid [1] = assay: Induced change in DNA-melting (deltaTm) with [poly(dA-dT)]2 at pH 65.0; type: functional
How it was run: (§1)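 Thermal denaturation in stoppered quartz cuvettes. DNA in 10 mM sodium phosphate, 1 mM EDTA, at pH 6.00 (CT-DNA, poly(dA-dT), poly(dG-dC)) or pH 7.00 (CT-DNA only). Working DNA 100 μM; ligand added in DMSO to 20 μM final (drug:DNA 1:5). DMSO up to 6.25% v/v, with linear correction. Heated at 1 °C/min and followed by A260. ΔTm is ligand minus drug-free control, mean of three.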

Nucleic Acid [2] = assay: Induced change in DNA-melting (deltaTm) with [poly(dG-dC)]2 at […]; type: functional; how it was run: as §1
Calf thymus DNA [3] = assay: Change in DNA-melting (deltaTm) with calf thymus DNA at pH 7.0; type: functional; details: Bos taurus; how it was run: as §1
Nucleic Acid [4] = assay: Inhibitory concentration against ethidium in DNA-binding assay with [poly(dA-dT)]2 (synthetic oligonucleotide); type: nucleic-acid assay
How it was run: (§2)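 Quenching of DNA-bound ethidium at pH 5.0 (9.3 mM NaCl, 2 mM NaOAc, 0.1 mM EDTA, ionic strength 0.01 M). Synthetic DNA 20 μM with 2 μM ethidium bromide, 20 °C. Drug added serially from about 5 mM DMSO stock. Excitation 546 nm, emission 595 nm. Q is the drug concentration giving 50% fluorescence loss, mean of three.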

Calf thymus DNA [5] = assay: Change in DNA-melting (deltaTm) with calf thymus DNA at […]; type: functional; details: Bos taurus; how it was run: as §1
Nucleic Acid [6] = assay: Inhibitory concentration against DNA-bound ethidium for cytotoxicity; type: functional
Calf thymus DNA [7] = assay: Inhibitory concentration against ethidium in DNA-binding assay; type: nucleic-acid assay; details: Bos taurus
How it was run: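 Ethidium displacement from CT-DNA at pH 5.0 (9.3 mM NaCl, 2 mM NaOAc, 0.1 mM EDTA), with 1.26 μM ethidium bromide and 1 μM CT-DNA, 20 °C. Drug added serially from about 5 mM DMSO stock. Excitation 546 nm, emission 595 nm. CC50 is the concentration halving bound-ethidium fluorescence, mean of three.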

A2780 = assay: Concentration required to inhibit the cell growth by 50 % after 96 hr […].; type: functional, cell-based; details: Homo sapiens, A2780, 96 h
How it was run: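 A2780 cells in DMEM with 10% FCS, glutamine, insulin and hydrocortisone, plated at (0.1–5) × 10³ per well and attached overnight. DMSO stocks (≤0.5% v/v) were diluted in pH 7.0 buffer. Continuous drug exposure for 96 h. TCA fixation, sulforhodamine B staining, Tris solubilization, absorbance at 540 nm. IC50 taken against solvent-treated drug-free controls.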

L1210 [8] = assay: Concentration required to inhibit the cell growth by 50 % after 48 hr in L1210 leukemic cells.; type: functional, cell-based; details: Mus musculus, L1210, 48 h
How it was run: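 Mouse L1210 leukemia cells at 5 × 10³ cells/mL. Exposed to drug for 48 h at 37 °C; stocks held ≤0.5% v/v DMSO. Surviving cells were counted with a Coulter counter against drug-free controls to give IC50. Run in duplicate.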

Nucleic Acid [9] = assay: Inhibitory concentration against ethidium in DNA-binding assay with [poly(dG-dC)]2 (synthetic oligonucleotide); type: nucleic-acid assay; how it was run: as §2
Calf thymus DNA [10] = assay: (§3) Induced change in DNA-melting (deltaTm) with calf thymus DNA at pH 7.0; type: nucleic-acid assay; details: Bos taurus; how it was run: as §1
Nucleic Acid [11] = assay: Induced change in DNA-melting (deltaTm) with [poly(dA-dT)]2 at […]; type: functional; how it was run: as §1
Calf thymus DNA [12] = assay: Induced change in DNA-biphasic melting (deltaTm) with calf thymus DNA at […]; type: functional; details: Bos taurus; how it was run: as §1
Calf thymus DNA [13] = assay: Induced change in DNA-biphasic melting (deltaTm) with calf thymus DNA at pH 7.0; type: functional; details: Bos taurus; how it was run: as §1
L1210 [14] = assay: Inhibitory concentration against L1210 leukemic cell proliferation over 24 hr; details: Mus musculus, L1210, 24 h
Calf thymus DNA [15] = assay: as §3; type: functional; details: Bos taurus; how it was run: as §1
Calf thymus DNA [16] = assay: Induced change in DNA-melting (deltaTm) with calf thymus DNA at […]; type: functional; details: Bos taurus; how it was run: as §1

SMILES	Tm shift degreeC (Nucleic Acid [1]) [°C]	Tm shift (Nucleic Acid [2]) [°C]	Tm shift (Calf thymus DNA [3]) [°C]	Q (Nucleic Acid [4]) [µM]	Tm shift (Calf thymus DNA [5]) [°C]	CC50 (Nucleic Acid [6]) [µM]	Q (Calf thymus DNA [7]) [µM]	pIC50 (A2780)	pIC50 (L1210 [8])	Q (Nucleic Acid [9]) [µM]	Tm shift (Calf thymus DNA [10]) [°C]	Tm shift (Nucleic Acid [11]) [°C]	Tm shift (Calf thymus DNA [12]) [°C]	Tm shift (Calf thymus DNA [13]) [°C]	pIC50 (L1210 [14])	Tm shift (Calf thymus DNA [15]) [°C]	Tm shift (Calf thymus DNA [16]) [°C]
c1ccc(-c2c3ccccc3nc3ccccc23)cc1	0.6	0.4	0.4	23	1.3	175	22	< 4.00	4.10	18	–	–	–	–	–	–	–
O=C(OCCN1CCCCC1)c1ccc(/N=N/Nc2ccc(C(=O)OCCN3CCCCC3)cc2)cc1	–	–	–	11	14.5	5.7	13	–	< 4.00	14	7.7	–	–	–	–	–	–
Cc1nc(-c2c3ccccc3nc3ccccc23)sc1CCO	–	< 0.2	< 0.2	22	1	190	21	< 4.00	–	19	–	0.7	–	–	–	–	–
Nc1ccc2c(=O)c3ccc(N)cc3[nH]c2c1	–	–	–	–	–	–	–	< 4.00	4.17	–	–	–	–	–	–	–	–
Cc1nc(-c2c3ccccc3nc3ccccc23)sc1CCOC(=O)c1ccc(N/N=N/c2ccc(C(N)=O)cc2)cc1	–	–	–	21	–	96	26	5.28	4.55	36	–	–	–	–	–	–	–
Nc1ccc2c(-c3ccccc3)c3ccc(N)cc3nc2c1	–	3.3	6.9	22	11.7	–	19	5.92	5.70	16	–	20.3	–	–	–	–	–
Cc1nc(-c2c3ccccc3nc3ccccc23)sc1CCOC(=O)c1ccc(N/N=N/c2ccc(C(=O)OCCN3CCCCC3)cc2)cc1	–	0.2	–	14	2.4	3.2	27	5.41	5.21	52	1.5	1.9	–	–	–	–	–
Cc1nc(-c2c3ccccc3nc3ccccc23)sc1CCOC(=O)c1ccc(/N=N/Nc2ccc(C(=O)OCCN(C)C)cc2)cc1	–	< 0.2	–	16	–	3.6	35	5.51	5.49	66	–	1.7	3	1.8	–	–	–
Cc1nc(-c2c3ccccc3nc3ccccc23)sc1CCOC(=O)c1ccc(/N=N/Nc2cccc(C(=O)OCCN(C)C)c2)cc1	–	< 0.2	–	14	–	1.2	17	5.42	5.52	34	–	1.6	2.1	–	–	–	–
Cc1nc(-c2c3ccccc3nc3ccccc23)sc1CCOC(=O)c1ccc(N/N=N/c2ccc(C(=N)N)cc2)cc1	–	–	–	12	–	2.9	18	4.80	4.18	31	–	2.4	–	–	–	–	–
c1ccc2nc3ccccc3cc2c1 [ACRIDINE]	–	0.8	0.7	26	1.7	142	24	< 4.00	4.35	22	–	0.7	–	–	–	–	–
Cc1nc(-c2c3ccccc3nc3ccccc23)sc1CCOC(=O)c1ccc(N/N=N/c2ccc(C(=O)OCCN3CCOCC3)cc2)cc1	–	–	–	17	–	6.1	28	5.59	4.49	39	–	0.9	2.4	–	–	–	–
Cc1nc(-c2c3ccccc3nc3ccccc23)sc1CCOC(=O)c1ccc(N)cc1	–	–	0.4	24	1.1	230	20	< 4.00	–	17	–	0.8	–	–	–	–	–
N=C(N)c1ccc(/N=N/Nc2ccc(C(=N)N)cc2)cc1 [DIMINAZENE]	–	–	7.9	5	9.3	4.4	9	–	4.49	19	–	–	–	–	–	–	–
Cc1nc(-c2c3ccccc3nc3ccccc23)sc1CCOC(=O)c1ccc(N/N=N/c2ccc(C(=O)OCCN3CCCC3)cc2)cc1	–	0.3	1.4	15	2.9	2.8	26	5.46	5.47	45	–	1.5	–	–	–	–	–
CC(=O)c1ccc(N/N=N/c2ccc(C(=O)OCCc3sc(-c4c5ccccc5nc5ccccc45)nc3C)cc2)cc1	–	–	–	19	–	123	25	< 4.00	4.00	33	–	–	–	–	–	–	–
COc1cc(NS(C)(=O)=O)ccc1Nc1c2ccccc2nc2ccccc12 [AMSACRINE]	–	–	1	25	–	8.9	3.8	7.00	–	4.5	–	4	–	–	7.30	–	–
O=C(OCCN1CCOCC1)c1ccc(/N=N/Nc2ccc(C(=O)OCCN3CCOCC3)cc2)cc1	–	–	–	14	3.6	6.8	15	–	< 4.00	17	–	–	–	–	–	1.4	–
Nc1ccc2cc3ccc(N)cc3nc2c1 [PROFLAVINE]	–	7	11.5	24	–	–	20	6.33	5.57	14	–	24.4	–	–	–	–	16.4
